# Screening data: PubChem, Sanford-Burnham Center for Chemical Genomics
# MT1-MMP act inh: blocks activation of human MT1-MMP; HT1080 RFP-PRO-GFP cells, GFP/RFP ratio fluorescence, overnight; percent of plate control window, DMSO zero; GFP/RFP ratio change, % at 20 µM; 0.061% of 360,000 active;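 active means GFP/RFP ratio change of at least 30% with cell ATP level not reduced by more than half and red fluorescence within 50% of control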
#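 Read-out: GFP/RFP fluorescence ratio; Test system: RFP-PRO-GFP reporter HT1080 cells; Compound dosing: single-point 20 µM compound, 1% DMSO; Times: overnight compound exposure at 37 °C.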
# Rpn11 block: blocks the human proteasome subunit Rpn11 | O00487 | human 26S proteasome, Ub4-pepOG fluorescence polarization; 20S core pre-blocked with epoxomicin | inhibition, % at 20 µM | 0.59% of 360,000 active;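 active means inhibition at 20 µM, scaled to each plate's controls, above about 33%, limit read from the data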
# Target sequence (O00487 whole entry, looked up): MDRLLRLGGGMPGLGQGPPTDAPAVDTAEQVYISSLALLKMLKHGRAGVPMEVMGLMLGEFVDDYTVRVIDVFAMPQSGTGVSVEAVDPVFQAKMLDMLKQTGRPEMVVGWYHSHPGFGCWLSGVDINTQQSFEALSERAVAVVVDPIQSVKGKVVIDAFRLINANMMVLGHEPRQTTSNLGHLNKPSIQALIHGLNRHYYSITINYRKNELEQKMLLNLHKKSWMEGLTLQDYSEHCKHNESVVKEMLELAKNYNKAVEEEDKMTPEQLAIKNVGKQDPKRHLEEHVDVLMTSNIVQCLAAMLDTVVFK
# CSN deneddyl inh: inhibitors of human CSN-mediated cullin deneddylation. Q92905. 0.38% of 360,000 active. inhibition, % at 12.5 µM. Purified CSN, SCF-Nedd8-OG deneddylation, fluorescence polarization. AID 651999;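 active means pattern-corrected inhibition above about 35%, with an unprinted fluorescence ratio check between 0.5 and 1.5, limit read from the data, passing the limit was not always enough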;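 further: 0% = enzyme with substrate and 100% = substrate without enzyme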
#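 Assay system: purified human Csn5 enzyme expressed in HEK293T cells; Input: 0.24 nM Csn5 enzyme, final concentration; Reagent: 10 nM SCFSkp2-Nedd8OG; Compound dosing: 12.5 µM single point; Times: reaction 90 min, room temperature; Technique: fluorescence polarization readout.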
# SKN-1 block: C. elegans SKN-1 inhibition. AID 624304. 0.49% of 360,000 active. inhibition, % at 21.8 µM. C. elegans VP596 Pgst-4::GFP/RFP ratio, acrylamide-induced, 24 h;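 active means interference check ratio from 0.5 to 1.5 plus GFP to RFP signal ratio inhibition reaching or exceeding a fixed threshold, cut at about 30% in these data, passing the limit was not always enough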
# SUMO1-SIM PPI: modulators of human SUMO1-mediated protein-protein interactions; P63165; SUMO1 binding to a labelled peptide, TR-FRET, 1 h; inhibition, % at 20 µM; 0.33% of 360,000 active; AID 602429; in the data active means inhibition above about 37%
# Target sequence (P63165 whole entry, looked up): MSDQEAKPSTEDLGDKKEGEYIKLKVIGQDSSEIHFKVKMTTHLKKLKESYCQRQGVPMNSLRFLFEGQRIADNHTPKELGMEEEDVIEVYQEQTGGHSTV
# DNMT1 block: blocks human DNA methyltransferase DNMT1 | DNMT1 molecular beacon, Hinp1I cleavage, fluorescence | inhibition (reported as % activation of signal), % at 10 µM | 0.83% of 360,000 active; in the data active means inhibition above about 50%
# DNMT1 interf DR: beacon fluorescence artifact, dose response counter-screen | IC50, µM | shares compounds with DNMT1 block | AID 602382 | molecular beacon fluorescence, spectral interference counter-screen | 200 tested, under 10 active; call rule not given here
# DNMT1 inh conf: confirmation of human DNMT1 inhibitors. shares compounds with DNMT1 block. AID 602385. DNMT1 molecular beacon HinP1I cleavage, fluorescence. 8% of 2,300 active. inhibition, % at 10 µM;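 active means average inhibition of at least 30% in the single-concentration confirmation test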
# DNMT1 interf: shows spectral interference in the DNMT1 beacon assay; AID 602387; DNMT1 molecular beacon spectral interference counterscreen, fluorescence 485/520; activation (fluorescence interference), % at 10 µM; shares compounds with DNMT1 block; 1% of 2,300 active;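 active means activation of at least 30% at 10 µM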;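 further: DNMT1 catalytic domain with a HinP1I cleavage step and a FAM/dabcyl DNA beacon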
# * hit, by the source's call; . = no result given. Sampled rows, rich in hits. Any-hit rate of the full collection: about 2.3%.
SMILES,MT1-MMP act inh,Rpn11 block,CSN deneddyl inh,SKN-1 block,SUMO1-SIM PPI,DNMT1 block,others
CCc1ccc(N2C(=O)NC(=O)/C(=C/c3cccn3CCOc3ccc(C(C)CC)cc3)C2=O)cc1 (stereo unspecified),-23,.,22,10,-1,44,
COCCOC(=O)c1c(N)n(Cc2ccccc2)c2nc3ccccc3nc12,-8,-12,-1,7,30,42,
C[CH2][Hg][S]c1ccccc1C(=O)O,9,9,-3,38*,10,26,
COc1cccc(C(c2nnnn2Cc2ccccc2)N2CCC3(CC2)C(=O)NCN3c2ccccc2)c1OC (stereo unspecified),2,31,-3,-2,8,-11,
O=c1[nH]c(O)c(/C=C2\C=Nc3ccc(OCc4ccccc4)cc32)c(=O)[nH]1,3,9,5,13,4,71*,DNMT1 inh conf=8;DNMT1 interf=0
Fc1cccc(F)c1-c1nc(-c2ccc(Cl)cc2)no1,-1,-4,-4,57*,2,-1,
Cc1cc(C)cc(N2C(=O)NC(=O)/C(=C\c3cccn3-c3ccc(Cl)cc3)C2=O)c1,-5,6,-1,-5,7,17,
C[C@H]1CN([C@@H](C)CO)C(=O)CCCn2nncc2CO[C@@H]1CN(C)C(=O)Oc1ccccc1,-3,-1,0,-2,-4,5,
O=[N+]([O-])c1ccc(N2CCCC2)c2ccncc12,26,24,8,35*,-90,-25,
COc1ccc(-n2nnnc2C(CCc2ccccc2)N2CCC(n3c(=O)[nH]c4ccccc43)CC2)cc1 (stereo unspecified),-21,2,1,-4,0,-18,
O=c1[nH]c(=O)n(-c2ccccc2)c(O)c1/C=C1/C(c2ccccc2)=Nc2ccccc21,-4,23,7,36*,4,11,
O=C1NC(=S)N(c2ccc(Br)cc2)C(=O)/C1=C/N1CCN(C(=O)c2ccco2)CC1,-10,.,57*,23,10,-1,
CCCCOCCCn1c(N)c(C(=O)OCCOC)c2nc3ccccc3nc21,-3,10,4,16,40*,52*,DNMT1 inh conf=1;DNMT1 interf=0
COc1ccc(CCN)cc1O,6,-3,-3,-15,-3,-5,
COc1cc(/C=C2/C(=O)NC(=O)N(c3ccccc3)C2=O)ccc1O,5,0,7,3,0,-2,
O=C1NC(=O)N(c2ccccc2F)C(=O)/C1=C/c1ccc(Sc2nc3ccccc3[nH]2)o1,9,83*,29,92,26,30,
Cc1cc(/C=C2/C(=O)NC(=O)N(Cc3ccco3)C2=O)c(C)n1-c1ccccc1,-14,12,15,6,15,55*,
Cc1ccc(/C=C2\C(=O)NC(=S)N(c3ccc(F)cc3)C2=O)s1,-7,30,5,36*,10,11,
COc1cc(C(c2c(C)[nH]n(-c3ccccc3)c2=O)c2c(C)[nH]n(-c3ccccc3)c2=O)cc(OC)c1OC,11,24,0,2,54*,9,
Cc1cccc(OCCn2cccc2/C=C2/C(=O)NC(=O)N(Cc3ccco3)C2=O)c1,-13,8,43,-16,12,60*,
O=C(Cc1cc(=O)oc2cc(O)ccc12)NN=Cc1ccc(N(CCCl)CCCl)cc1,-4,.,10,3,92*,-3,
C[C@]12C[C@H](O)[C@@H](O)C[C@@H]1CC[C@@H]1[C@@H]2CC[C@]2(C)C(=O)CC[C@@H]12,3,-1,-1,19,-3,-7,
CN(C)[C@@H]1C(=O)C(C(N)=O)=C(O)[C@@]2(O)C(=O)C3=C(O)c4c(O)cccc4[C@@](C)(O)C3C[C@@H]12 (stereo partly specified),-5,13,57,-16,37*,84*,
O=C1NC(=S)NC(=O)C1=Cc1cccn1-c1ccc(O)cc1,0,-8,52,-3,11,84*,DNMT1 interf DR=>99;DNMT1 inh conf=65*;DNMT1 interf=-4
CCOC(=O)C1CCN(/C=C2/C(=O)NC(=O)N(c3ccc(OCC)cc3)C2=O)CC1,-25,18,19,20,2,-3,
SMILES,MT1-MMP act inh,Rpn11 block,CSN deneddyl inh,SKN-1 block,SUMO1-SIM PPI,DNMT1 block,others
O=C1c2ccccc2-n2nnc(-c3ccccc3)c2C2c3cc(Br)ccc3CCN12 (stereo unspecified),3,12,-1,5,0,7,
CC(=O)c1ccc2c(c1)C1C(Cl)C(Sc3ccccc3[N+](=O)[O-])CC1C(C(=O)O)N2 (stereo unspecified),45*,-12,33,-1,84*,114*,
Cc1cc(C)cc(N2C(=O)NC(=O)/C(=C\c3cccn3-c3ccccc3)C2=O)c1,1,2,-10,-3,5,3,
CCCNC(=O)c1c(N)n(CC2CCCO2)c2nc3ccccc3nc12 (stereo unspecified),-13,9,40*,10,44*,61*,DNMT1 inh conf=2;DNMT1 interf=5
CN(C)[C@@H]1C(=O)C(C(N)=O)=C(O)[C@@]2(O)C(=O)C3=C(O)c4c(O)cccc4[C@@](C)(O)[C@H]3[C@H](O)[C@@H]12,-7,-5,39,4,70*,97*,
O=S(=O)(c1cccc2ccccc12)N1Cc2ccccc2-n2nncc2C1,-6,6,0,-4,-10,1,
Cc1cccc(C)c1-n1nnnc1C(c1cccs1)N1CCC2(CC1)C(=O)NCN2c1ccccc1 (stereo unspecified),-5,12,2,1,6,-8,
NCCc1cc(O)c(O)cc1O,2,-15,19,76,47*,118*,
C1=NCCc2c1[nH]c1ccccc21,14,8,-2,3,-59,-1,
CCCCN1C(=O)NC(=O)C2(Cc3cc(C)ccc3N(C)C2)C1=O (stereo unspecified),-1,5,-6,41*,1,-1,
CN1C(=O)/C(=C/c2cccn2-c2ccc3ccccc3c2)C(=O)NC1=S,-3,3,6,26,15,81*,DNMT1 inh conf=4;DNMT1 interf=-4
CCOC(=O)[C@]12Cc3cc(C)ccc3[C@H]1N(Cc1ccccc1)C(=O)c1cc(F)c(F)cc12,-18,.,1,-8,5,.,
O=C1CC(=O)N(Cc2ccccc2)C(=O)N1,-12,14,3,15,1,2,
C=CCSc1nc2c(c(-c3ccsc3)c1C#N)CN(C)CC2,-11,-14,-6,25,-44,52*,DNMT1 inh conf=2;DNMT1 interf=3
COC(=O)c1nc(-c2ccc3c(n2)C(=O)C(N)=C(OC)C3=O)c(N)c(-c2ccc(OC)c(OC)c2O)c1C,7,-8,6,8,14,86*,
